Legend:
[1] = molecular target: T1, Hepatic triacylglycerol lipase (Homo sapiens, UniProt P11150); experiment: Inhibition of human hepatic lipase expressed in African green monkey COS7 cells using PED-A1 as substrate incubated for 20 mins and measured every 20 secs for 10 mins by FRET assay; assay type: cell-based
T1 sequence (P11150 whole entry): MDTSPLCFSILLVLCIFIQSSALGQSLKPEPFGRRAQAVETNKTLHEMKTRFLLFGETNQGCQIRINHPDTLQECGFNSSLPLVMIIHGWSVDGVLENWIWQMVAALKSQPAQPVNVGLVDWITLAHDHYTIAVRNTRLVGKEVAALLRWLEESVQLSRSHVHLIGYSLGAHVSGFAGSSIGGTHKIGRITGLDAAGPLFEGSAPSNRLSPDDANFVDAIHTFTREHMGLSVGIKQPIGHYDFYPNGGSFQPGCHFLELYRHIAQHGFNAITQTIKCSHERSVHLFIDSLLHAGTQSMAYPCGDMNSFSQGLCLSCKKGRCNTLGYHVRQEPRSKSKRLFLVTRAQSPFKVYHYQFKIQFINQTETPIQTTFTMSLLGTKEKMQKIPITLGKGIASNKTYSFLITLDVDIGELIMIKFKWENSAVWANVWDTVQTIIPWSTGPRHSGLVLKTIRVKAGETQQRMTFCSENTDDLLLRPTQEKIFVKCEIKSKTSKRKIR
Procedure, shortened: (§1)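 IC50s were calculated from mean inhibition values of duplicate determinations.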

Endothelial lipase [2] = molecular target: T2, Endothelial lipase (Mus musculus, UniProt Q9WVG5); experiment: Inhibition of mouse endothelial lipase expressed in HEK293F cells using D31-POPC-HDL as substrate incubated for 2 hrs in presence of mouse plasma by LC/MS analysis
T2 sequence (Q9WVG5 whole entry): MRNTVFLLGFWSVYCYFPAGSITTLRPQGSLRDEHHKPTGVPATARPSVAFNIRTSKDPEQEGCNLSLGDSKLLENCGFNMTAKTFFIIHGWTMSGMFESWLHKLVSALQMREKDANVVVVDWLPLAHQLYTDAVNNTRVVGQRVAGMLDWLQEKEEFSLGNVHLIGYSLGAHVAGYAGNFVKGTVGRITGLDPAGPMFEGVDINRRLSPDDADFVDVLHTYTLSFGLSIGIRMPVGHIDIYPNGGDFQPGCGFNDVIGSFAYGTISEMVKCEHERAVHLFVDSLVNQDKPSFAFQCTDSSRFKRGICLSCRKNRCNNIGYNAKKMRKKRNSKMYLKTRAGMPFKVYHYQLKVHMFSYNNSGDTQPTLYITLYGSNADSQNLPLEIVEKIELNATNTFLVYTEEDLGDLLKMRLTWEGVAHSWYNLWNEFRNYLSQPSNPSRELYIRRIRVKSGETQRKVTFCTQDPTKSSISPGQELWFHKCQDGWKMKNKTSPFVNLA
Procedure, shortened: (§2)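 IC50 values were derived from the means of duplicate inhibition measurements.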

[3] = Permeability of compound at pH 5.5 by PAMPA; assay type: ADME; details: read-out: permeability
Procedure, shortened: (§3)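 Permeability was measured by parallel artificial membrane permeability assay (PAMPA) at pH 5.5 and pH 7.4. Values are reported in nm/s.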

[4] = Permeability of compound at pH 7.4 by PAMPA; assay type: ADME; details: read-out: permeability; procedure, shortened: as §3
Homo sapiens = species on record: Homo sapiens; experiment: Selectivity index, ratio of IC50 for inhibition of human hepatic lipase expressed in African green monkey COS7 cells to IC50 for inhibition of human endothelial lipase derived from human HT1080 cell conditioned media; assay type: cell-based
Endothelial lipase [5] = molecular target: T3, Endothelial lipase (Homo sapiens, UniProt Q9Y5X9); experiment: Inhibition of human endothelial lipase using D31-POPC-HDL as substrate incubated for 2 hrs in presence of human serum by LC/MS analysis; procedure, shortened: as §2
T3 sequence (Q9Y5X9 whole entry): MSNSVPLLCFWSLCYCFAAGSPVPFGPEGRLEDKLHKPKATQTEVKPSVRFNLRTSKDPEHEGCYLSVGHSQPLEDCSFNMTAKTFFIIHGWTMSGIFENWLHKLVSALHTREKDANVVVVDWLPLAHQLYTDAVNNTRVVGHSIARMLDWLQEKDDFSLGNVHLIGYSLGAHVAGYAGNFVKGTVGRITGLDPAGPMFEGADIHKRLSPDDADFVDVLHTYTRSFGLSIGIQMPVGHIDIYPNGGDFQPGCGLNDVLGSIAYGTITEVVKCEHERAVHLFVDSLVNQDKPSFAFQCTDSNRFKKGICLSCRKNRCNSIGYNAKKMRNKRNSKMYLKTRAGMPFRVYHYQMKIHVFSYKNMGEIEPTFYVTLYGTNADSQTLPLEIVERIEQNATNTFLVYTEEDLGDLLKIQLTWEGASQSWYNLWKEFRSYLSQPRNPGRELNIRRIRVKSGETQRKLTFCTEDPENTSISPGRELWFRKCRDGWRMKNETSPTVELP

Endothelial lipase [6] = molecular target: T3, Endothelial lipase; experiment: Inhibition of human endothelial lipase derived from human HT1080 cell conditioned media using PED-A1 as substrate incubated for 20 mins and measured every 20 secs for 10 mins by FRET assay; procedure, shortened: as §1
[7] = Cmax in Balb/c mouse at 10 mg/kg, po; assay type: ADME, organism-based; parameters: dose 10 mg/kg, route oral; details: in vivo
Procedure, shortened: (§4)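 Oral PK in fasted male balb/c mice. Dosing vehicle was ethanol/PEG 400/water (10:60:30).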

[8] = Plasma concentration in Balb/c mouse at 10 mg/kg, po measured after 7 hrs; assay type: ADME, organism-based; procedure, shortened: as §4
[9] = Plasma concentration in Balb/c mouse at 10 mg/kg, po measured after 24 hrs; assay type: ADME, organism-based; procedure, shortened: as §4
[10] = Tmax in Balb/c mouse at 10 mg/kg, po; assay type: ADME, organism-based; details: in vivo; procedure, shortened: as §4
[11] = Total AUC in Balb/c mouse at 10 mg/kg, po measured after 24 hrs; assay type: ADME, organism-based; parameters: dose 10 mg/kg, time AUCmax, route oral; details: in vivo; procedure, shortened: as §4
[12] = Metabolic stability in Balb/c mouse liver microsomes assessed as parent compound remaining at 0.5 uM measured after 10 mins; assay type: ADME, Microsome; details: read-out: Stability
Procedure, shortened: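 Test compound at 0.5 μM was incubated for 10 min with mouse liver microsomes. The read-out is the percentage of parent remaining.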

| Structure (SMILES) | IC50 [1] [nM] | IC50 (Endothelial lipase [2]) [nM] | Papp [3] [×10⁻⁶ cm/s] | Papp [4] [×10⁻⁶ cm/s] | Ratio IC50 (Homo sapiens) | IC50 (Endothelial lipase [5]) [nM] | IC50 (Endothelial lipase [6]) [nM] | Cmax [7] [nM] | concentration at 7 h [8] [nM] | concentration at 24 h [9] [nM] | Tmax [10] [h] | AUC at 24 h [11] [µM·h] | remaining at 10 min, 0.5 µM [12] [%] |
| --- | --- | --- | --- | --- | --- | --- | --- | --- | --- | --- | --- | --- | --- |
| CS(=O)(=O)C(C(=O)NCC(=O)NC1CC1)c1nc2ccc(-c3ccc(F)nc3)cc2s1 (stereo not given) | 130 | 290 | 25.2 | 38.9 | 2.8 | 7 | – | – | – | – | – | – | – |
| O=C(CNC(=O)C(c1nc2ccc(-c3ccc(F)nc3)cc2s1)S(=O)(=O)CCC(F)(F)F)NC1CC1 (stereo not given) | 79 | 600 | – | – | 2.7 | 660 | – | – | – | – | – | – | – |
| CS(=O)(=O)C(C(=O)NCCS(N)(=O)=O)c1nc2ccc(-c3ccccc3)cc2s1 (stereo not given) | 15 | 100 to 210 | 36.5 | 36.8 | – | – | 10 | 3500 | 430 | 130 | 0.5 | 14 | 91 |
| CS(=O)(=O)C(C(=O)NCC(=O)NC1CC1)c1nc2ccc(-c3ccccc3)cc2s1 (stereo not given) | 47 | – | – | – | – | – | – | – | – | – | – | – | – |
| CS(=O)(=O)C(C(=O)NCCS(N)(=O)=O)c1nc2ccc(-c3cnn(CCN4CCOCC4)c3)cc2s1 (stereo not given) | – | 190 | – | – | – | – | 10 | 15 | 4 | 1 | 3 | 0.1 | 74 |

From ChEMBL document CHEMBL4387752, “Identification of substituted benzothiazole sulfones as potent and selective inhibitors of endothelial lipase” (Bioorg Med Chem Lett, 2019)
